In data set [1] the test system is ATP production in MDCK-MDR1 cells. The experiment in a line: ATP assay. In kind it is cell-based. The conditions noted are these: 20 mM HEPES in culture medium. Put shortly: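 MDCK-MDR1 cells grown in DMEM with 10% heat-inactivated calf serum at 37 °C, 5% CO2, in 96-well plates for 6–7 days to full confluence, in medium without HEPES (Set 1) or with 20 mM HEPES (Set 2). Cells lysed for […]; ATP in lysate read by luminescence kit, with protein measured by Bradford. At least triplicate; mean ± SD.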

In data set [2] the test system is MDCK-MDR1 cells. The experiment in a line: Uptake of radiolabelled substrates into MDCK-MDR1 cells in DPBS with HEPES.
Data set [3] can be described thus: Bidirectional transepithelial transport of [3H]lopinavir across MDCK-MDR1 cells. Format: in vitro ADME. The conditions noted are these: dog, MDCK-MDR1, 37 °C; for Papp A→B at 0.5 μCi/mL: MDCK-MDR1, pH 7.4, PappA-B; for Papp B→A at 0.5 μCi/mL: MDCK-MDR1, pH 7.4, PappB-A.
Data set [4] concerns MDCK-MDR1 cells. In kind it is in vitro ADME.
Data set [5] concerns MDCK-MDR1 cells.

In the case of `O=S(=O)(O)CCN1CCN(CCO)CC1` [HEPES, 4-(2-hydroxyethyl)-1-piperazineethanesulfonic acid], the “elevation of ATP production, Set 2 compared to Set 1” value in data set [1] is 70%.
For `N[C@@H](CCC(=O)O)C(=O)O` [glutamic acid], the “elevation of uptake over the control” value in the data set on MDCK-MDR1 cells [2] (15 mM HEPES) was “about 30%”; with MDCK-MDR1 cells [2] (25 mM HEPES), roughly 45%.
Regarding `Cc1cccc(C)c1OCC(=O)N[C@@H](Cc1ccccc1)[C@@H](O)C[C@H](Cc1ccccc1)NC(=O)[C@H](C(C)C)N1CCCNC1=O` [lopinavir], in data set [3] (25 mM HEPES in DPBS), the apical-to-basolateral permeability (Papp A→B) at 0.5 μCi/mL was 228 ± 10.3 nm/s and the Papp B→A at 0.5 μCi/mL stood at 1650 ± 111 nm/s. In addition, in data set [3] (Control (0 mM HEPES) in DPBS), the apical-to-basolateral permeability (Papp A→B) at 0.5 μCi/mL worked out at 302 ± 25.6 nm/s and the basolateral-to-apical permeability (Papp B→A) at 0.5 μCi/mL amounted to 1480 ± 79.2 nm/s. The “accumulation by Set 2 cells compared with Set 1 cells” value with MDCK-MDR1 cells [4] (Set 2 grown with 20 mM HEPES, Set 1 without, 0, 15, 25 mM HEPES in DPBS) is “significantly less”. Moreover, the “accumulation by Set 2 cells compared to Set 1 cells” value in the data set with MDCK-MDR1 cells [4] (in the presence of 1 μM or 2 μM unlabelled lopinavir, DPBS with 25 mM HEPES) is “higher accumulation”. Moreover, the “elevation of accumulation, Set 2 versus Set 1 cells” value in the data set with MDCK-MDR1 cells [4] (in the presence of 5 μM unlabelled lopinavir, DPBS with 25 mM HEPES) is listed as “not statistically different”. In addition, in the data set on MDCK-MDR1 cells [5], the “accumulation into cells versus control (0 mM HEPES)” value is listed as “significant reduction”.
In the case of `N[C@@H](Cc1ccccc1)C(=O)O` [phenylalanine], the “change of uptake in the presence of HEPES” value with MDCK-MDR1 cells [2] (15 and 25 mM HEPES) is given as “no significant change”.
Consider `CC(C)c1nc(CN(C)C(=O)N[C@H](C(=O)N[C@@H](Cc2ccccc2)C[C@H](O)[C@H](Cc2ccccc2)NC(=O)OCc2cncs2)C(C)C)cs1` [ritonavir], for which, in the data set with MDCK-MDR1 cells [5], the “accumulation into cells versus control (0 mM HEPES)” value is “significant reduction”.

A word on the Papp A→B: it is how fast a substance crosses the layer from the apical side. Higher therefore signals fast passage. The term Papp B→A denotes how fast a substance crosses the layer from the basolateral side.

These data come from PMC2849840 (Molecular pharmaceutics, 2010).
